{"data": "Published values gathered from unrelated publications", "CDK4 with cyclin D1": "Cyclin-dependent kinase 4, with cyclin D1 (CDK4, Homo sapiens, UniProt P11802)", "CDK4 with cyclin D3": "Cyclin-dependent kinase 4, with cyclin D3 (CDK4, Homo sapiens, UniProt P11802)", "AMY2": "Pancreatic alpha-amylase (AMY2, Sus scrofa, UniProt P00690)", "CHRM2": "Muscarinic acetylcholine receptor M2 (CHRM2, Homo sapiens, UniProt P08172)", "note": "Each line is one published result; the experiments were not run side by side. pIC50: −log10 of the molar value."}
{"Compound": "N=C(N)c1ccc(OCCCCCOc2ccc(C(=N)N)cc2)cc1", "target": "Chymotrypsinogen A (Bos taurus, UniProt P00766)", "observed": "enzyme activity", "mode": "inhibitor", "method": "absorbance", "pIC50": "< 2.76"}
{"Compound": "Cc1cc(O)c(-c2ccc([C@@H](C)CN(C)C)cc2)c2c1[nH]c(=O)c1sccc12", "target": "CDK4 with cyclin D1", "observed": "enzyme activity", "mode": "inhibitor", "pIC50": "< 6.00"}
{"Compound": "CN(C)C(=O)c1cc2cnc(Nc3ccc(-c4ccc5c(=O)cc(N6CCOCC6)oc5c4)c(F)c3)nc2n1C1CCCC1", "target": "CDK4 with cyclin D1", "observed": "enzyme activity", "mode": "inhibitor", "method": "radiometric", "pIC50": 7.91}
{"Compound": "CNS(=O)(=O)c1ccc(Nc2ncc(C(F)(F)F)c([C@H]3CC[C@@](C)(O)CC3)n2)c(C)c1", "target": "CDK4 with cyclin D3", "observed": "enzyme activity", "mode": "inhibitor", "method": "radiometric", "pIC50": 5.46}
{"Compound": "CN(C)C(=O)c1cc2cnc(Nc3cccc4c(=O)cc(N5CCOCC5)oc34)nc2n1C1CCCC1", "target": "CDK4 with cyclin D1", "observed": "enzyme activity", "mode": "inhibitor", "method": "radiometric", "pIC50": "< 5.00"}
{"Compound": "Cc1cc(S(=O)(=O)NCCO[C@H]2CC[C@H](CN3CCC(c4ccn5c(N6CCC(=O)NC6=O)cnc5c4)CC3)CC2)ccc1Nc1ncc2cc(Cl)c(=O)n(C3CCCC3)c2n1", "target": "CDK4 with cyclin D3", "observed": "enzyme activity", "mode": "inhibitor", "method": "radiometric", "pIC50": 7.59}
{"Compound": "Cc1c(N2CCOCC2)oc2c(-c3ccc(Nc4ncc5cc(C(=O)N(C)C)n(C6CCCC6)c5n4)cc3F)cccc2c1=O", "target": "CDK4 with cyclin D1", "observed": "enzyme activity", "mode": "inhibitor", "method": "radiometric", "pIC50": 5.48}
{"Compound": "O=c1cc(-c2ccc(O)c(O)c2)oc2c(Br)c(O)c(Br)c(O)c12", "target": "AMY2", "observed": "enzyme activity", "mode": "inhibitor", "pIC50": 6.00}
{"Compound": "O=C(CCNC(=O)CNC(=O)CC(c1ccccc1)(c1ccccc1)c1ccccc1)NC[C@@H]1CCCN(Cc2cccnc2F)C1", "target": "CHRM2", "observed": "ligand displacement", "method": "radioligand", "notes": "cell membranes", "pIC50": "< 4.52"}
{"Compound": "O=c1c(O)c(-c2ccc(O)c(O)c2)oc2c(Br)c(O)c(Br)c(O)c12", "target": "AMY2", "observed": "enzyme activity", "mode": "inhibitor", "pIC50": 4.70}
{"Compound": "COc1ccc2c(c1)CN(C(=O)CCN1CCC(Cc3ccccc3)CC1)CC[S@@+]2[O-]", "target": "Voltage-dependent L-type calcium channel subunit alpha-1C (CACNA1C, Homo sapiens, UniProt Q13936)", "observed": "ion current", "mode": "inhibitor", "method": "patch clamp", "pIC50": "< 4.00"}
{"Compound": "O=C(/C=C/c1ccc(O)c(O)c1)O[C@H](Cc1ccc(O)c(O)c1)C(=O)O", "target": "Pancreatic triacylglycerol lipase (PNLIP, Sus scrofa, UniProt P00591)", "observed": "enzyme activity", "mode": "inhibitor", "method": "absorbance", "pH": "pH 8", "pIC50": 3.86}
{"Compound": "CN1CCC(CNc2ccc3ncc(-c4cccc(OC(F)(F)F)c4)n3n2)CC1", "target": "CHRM2", "observed": "cAMP", "mode": "antagonist", "pIC50": 5.29}
{"Compound": "CN(C)C(=O)c1cc2cnc(Nc3ccc4c(=O)cc(N5CCOCC5)oc4c3)nc2n1C1CCCC1", "target": "CDK4 with cyclin D1", "observed": "enzyme activity", "mode": "inhibitor", "method": "radiometric", "pIC50": 8.38}
{"Compound": "CNS(=O)(=O)c1ccc(Nc2ncc(C(F)(F)F)c(N3CCCC(C)(O)C3)n2)c(C)c1 (stereo not shown)", "target": "CDK4 with cyclin D3", "observed": "enzyme activity", "mode": "inhibitor", "method": "radiometric", "pIC50": 6.15}
{"Compound": "CN(C)C(=O)c1cc2cnc(Nc3ccc(-c4cccc5c(=O)cc(N6CCOCC6)oc45)c(F)c3)nc2n1C1CCCC1", "target": "CDK4 with cyclin D1", "observed": "enzyme activity", "mode": "inhibitor", "method": "radiometric", "pIC50": 6.94}
{"Compound": "CC(C)(C)NS(=O)(=O)c1cccc(C(=O)N2CC3(CCC4(CC4)CC3)c3cc(NS(C)(=O)=O)ccc32)c1", "target": "Kinesin-like protein KIF18B (Homo sapiens, UniProt Q86Y91)", "observed": "ATPase activity", "mode": "inhibitor", "pIC50": "< 4.00"}
{"Compound": "CN(C)C(=O)c1cc2cnc(Nc3ccc(-c4cccc5c(=O)cc(N6CCOCC6)oc45)cc3)nc2n1C1CCCC1", "target": "CDK4 with cyclin D1", "observed": "enzyme activity", "mode": "inhibitor", "method": "radiometric", "pIC50": 6.65}
{"Compound": "O=C(CCNC(=O)CNC(=O)CC(c1ccccc1)(c1ccccc1)c1ccccc1)NCC1CCN(Cc2ccc(F)cc2)CC1", "target": "CHRM2", "observed": "ligand displacement", "method": "radioligand", "notes": "cell membranes", "pIC50": 5.19}
